Source: PubChem BioAssay (several laboratories)
PAFAH1B3 inh: inhibitors of human PAFAH1B3; Q15102; recombinant PAFAH1B3, FP-rhodamine probe, fluorescence polarization; inhibition, % at 3.39 µM; hit rate 0.28% among 340,000; AID 492972;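 active means inhibition above the screen-wide average of all tested compounds plus 3 SD, cut at about 25% in these data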;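 further: 0% = enzyme with DMSO only and 100% = wells lacking PAFAH1B3 protein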
Target sequence (Q15102 whole entry, looked up): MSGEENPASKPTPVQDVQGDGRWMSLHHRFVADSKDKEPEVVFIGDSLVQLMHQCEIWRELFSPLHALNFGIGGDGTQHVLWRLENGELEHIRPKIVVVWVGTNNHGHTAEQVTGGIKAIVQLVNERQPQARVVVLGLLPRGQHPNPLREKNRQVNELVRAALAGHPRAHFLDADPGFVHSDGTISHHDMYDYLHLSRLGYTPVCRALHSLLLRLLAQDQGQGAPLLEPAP
PAFAH1B2 inh: blocks human PAF acetylhydrolase 1b catalytic subunit 2. recombinant PAFAH1B2, FP-rhodamine activity probe, fluorescence polarization. inhibition, % at 3.39 µM. hit rate 1.2% among 340,000. AID 492953;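 active means inhibition above the mean of all tested compounds plus 3 SD, cut at about 24% in these data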;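 further: 0% = enzyme with DMSO and 100% = wells lacking PAFAH1B2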
Target sequence (P68402 whole entry, looked up): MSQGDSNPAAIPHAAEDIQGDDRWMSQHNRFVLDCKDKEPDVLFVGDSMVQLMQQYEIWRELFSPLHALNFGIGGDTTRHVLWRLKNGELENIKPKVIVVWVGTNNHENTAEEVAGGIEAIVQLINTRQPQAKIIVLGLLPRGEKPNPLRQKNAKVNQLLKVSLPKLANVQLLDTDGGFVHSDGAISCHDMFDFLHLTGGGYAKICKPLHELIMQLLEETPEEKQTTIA
PAFAH2 FP inh: inhibitors of human PAFAH2; recombinant PAFAH2, FP-rhodamine activity probe, fluorescence polarization; inhibition, % at 3.39 µM; hit rate 0.99% among 340,000;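 active means inhibition above the mean over all tested compounds plus 3 SD, cut at about 30% in these data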;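 further: inhibitors block probe labeling of enzyme so polarization drops; 0% = enzyme with DMSO and 100% = wells lacking PAFAH2 protein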
NR3A LBD binder: NR3A (human) ligand-binding domain modulation. NR3A LBD differential scanning fluorimetry, Tm shift; 0% = protein alone, 100% = glycine-bound protein. Tm shift relative to glycine control, % at 25 µM. hit rate 2.5% among 340,000;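 active means melting temperature shift of at least 10% of the positive control shift, at one fixed dose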
UCH37 inh: inhibitors of human deubiquitinating enzyme UCH37; hit rate 0.33% among 330,000; inhibition, % (no concentration beside the values); AID 588478; purified proteasome/UCH37, Ub-AMC cleavage fluorescence;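 active means mean inhibition over replicate wells above about 20%, limit read from the data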;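 further: 0% = compound-free wells with enzyme and 100% = wells lacking proteasome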
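Schedule: 30 min plus 25 min, room temperature / Material: human UCH37 within purified proteasomes / Technique: AMC fluorescence intensity at 355/460 nm / Buffer or medium: pH 7.4 Tris-HCl (50 mM) with ovalbumin, ATP-MgCl2, DTT / Controls: wells without proteasome as full block, compound-free enzyme plus substrate as uninhibited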
pPAFAH inh: inhibitors of human plasma PAF acetylhydrolase (pPAFAH); recombinant pPAFAH, FP-rhodamine probe fluorescence polarization; hit rate 1.5% among 330,000; inhibition, % at 3.39 µM; AID 463082; Q13093;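 active means inhibition above the mean inhibition across the screen plus 3 SD, cut at about 25% in these data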;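 further: inhibitors block binding of the rhodamine activity-based probe so polarization drops; 0% = enzyme with DMSO and 100% = wells lacking pPAFAH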
Numbers without * were called inactive; nt = no result shown. Shown are actives, neighbours in structure and some others; about 4.8% of the full set was active somewhere.

SMILES	PAFAH1B3 inh	PAFAH1B2 inh	PAFAH2 FP inh	NR3A LBD binder	UCH37 inh	pPAFAH inh
O=C(O/N=C1/CCSc2ccccc21)c1ccccc1	4	18	41*	1	nt	0
O=C1/C(=C\c2cccc(O)c2O)SC(=S)N1Cc1ccccc1	22	0	10	38*	nt	9
CCc1ccc(OC)c(S(=O)(=O)Nc2ccc(Cc3ccncc3)cc2)c1	3	11	0	0	4	26*
O=C(CCN1C(=O)/C(=C\C=C\c2ccccc2)SC1=S)Nc1cccc(C(=O)O)c1	7	1	8	-13	13	28*
Cc1ccc(NC(=O)C2(c3ccccc3)CCCC2)nc1	1	15	3	2	3	8
CC1CCN(C(=O)CNS(=O)(=O)c2ccc(Br)s2)CC1	1	23	14	5	0	9
Cc1cc(-c2onc(C)c2C(=O)NN=Cc2ccccc2)no1	nt	nt	nt	nt	5	nt
O=C(CNC(=O)c1ccccc1F)NNC(=O)c1ccccc1O	7	-2	1	-3	-28	1
Cc1cc(C(=O)OCC(=O)Nc2cc(S(=O)(=O)N(C)C)ccc2C)c(C)o1	nt	nt	nt	nt	0	5
CC1CCCC(C)N1C(=O)COC(=O)CSc1ccc([N+](=O)[O-])cc1 (centres undefined)	8	11	4	3	4	nt
O=C(Nc1ccc(S(=O)(=O)N2CCOCC2)cc1)c1ccc(S(=O)(=O)N2CCOCC2)cc1	3	2	8	-5	-7	-2
O=C(Nc1ccc(Nc2ccccc2)cc1)c1ccc(Cl)cc1[N+](=O)[O-]	nt	nt	nt	12*	6	12
COc1cc(C=NNC(=O)CNC(=O)c2ccc3c(c2)OCCO3)ccc1O	nt	nt	nt	nt	-3	nt
COc1cc(C(=S)N2CCOCC2)cc(OC)c1OS(=O)(=O)c1ccc(Cl)cc1	3	2	2	-1	1	2
O=C(O)c1cc(NN=C/C(Cl)=C/c2ccccc2)ccc1Cl	nt	nt	nt	nt	10	nt
O=C(O)CN1C(=O)/C(=C\c2cc([N+](=O)[O-])ccc2OCc2ccccc2Cl)SC1=S	12	7	25	-5	8	45*
CC(/C=C1\SC(=S)N(NS(=O)(=O)c2ccc(C)cc2)C1=O)=C\c1ccccc1	4	28*	4	-6	8	14
O=C(COC(=O)CCC1CCCC1)Nc1ccccc1OC(F)F	2	3	5	0	0	29*
O=C(Oc1cccc2ccccc12)c1cc(Cl)nc2ccccc12	5	-1	6	14*	4	-1
NS(=O)(=O)c1ccc(N/N=C/c2ccncc2)cc1	1	0	4	-35	nt	2
O=C(Cc1sc(-c2ccccc2)nc1-c1ccccc1)Nc1ccc(Cl)cc1	1	-1	-8	24*	-2	-11
COc1cc(C=NNC(=O)c2ccc(O)cc2)ccc1OCC(=O)Nc1cccc([N+](=O)[O-])c1	nt	nt	nt	nt	6	nt
CCOC(=O)CC(=O)NN=Cc1c(N)n(C)c(=O)n(C)c1=O	nt	nt	nt	nt	5	nt
Cn1cc(/C=N/NC(=O)c2cc3cc(Br)ccc3o2)c2ccccc21	nt	nt	nt	22*	nt	3
O=C(N/N=C/c1cc([N+](=O)[O-])ccc1O)C12CC3CC(CC(C3)C1)C2	7	42*	91*	-4	nt	6
SMILES	PAFAH1B3 inh	PAFAH1B2 inh	PAFAH2 FP inh	NR3A LBD binder	UCH37 inh	pPAFAH inh
O=C(COC(=O)C1CCC1)Nc1ccc(OC(F)F)cc1	-3	4	16	1	0	-1
Cc1cc(C)c2c3c(sc2n1)C1(CCSCC1)C(C#N)=C(N)O3	9	4	8	16*	0	7
O=[N+]([O-])c1ccc(NN=Cc2cccc(O)c2)cc1	nt	nt	nt	nt	0	nt
O=C(/C=C/c1ccco1)Oc1cc(Br)cc(/C=N/NC(=O)c2ccccc2O)c1	-3	2	-54	11*	nt	5
O=c1cc(-c2ccc(F)cc2)[nH][nH]1	7	1	3	-3	4	1
COc1ccc(N2C(=O)c3ccccc3C2O)cc1 (centres undefined)	-2	3	2	2	0	0
CCOc1ccc2nc(NC(=O)C3CCCO3)sc2c1 (centres undefined)	4	-2	-1	0	1	1
